# A selection: hits, their analogues and other compounds. The true share with any hit is near 0.83%.
# RGS7-Gao reg = regulators of human RGS7-Galphao interaction | Multiplexed bead flow cytometry, RGS7-Galphao binding; actives lie on both sides | binding response (% of control), % at 10 µM | P09471 | hit rate 0.35% among 220,000; in the data active means binding response below about 49% or above about 150%; inconclusive means no clear call, values can overlap the other calls; inactive means in between;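 further: fluorescent Galphao held in activated GDP-AlF4 state binding bead-coupled RGS7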
# RGS16-Gao = regulators of human RGS16-Galphao interaction | O15492+P09471 | bead-based flow cytometry RGS16-Galphao binding, fluorescence; actives lie on both sides | binding response (% of control), % at 10 µM | hit rate 0.38% among 220,000 | AID 1441; call rule not given here;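 further: Galphao activated by GDP with aluminum fluoride before binding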
# RGS8-Gao reg = regulators of human RGS8-Galphao interaction; P09471; multiplexed bead flow cytometry, RGS8-Galphao binding; actives lie on both sides; response (percent of control binding), % at 10 µM; hit rate 0.34% among 220,000; AID 1423; in the data active means response below about 60% or above about 140%; inactive means in between;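 further: Galphao activated as the GDP aluminium fluoride complex binding bead-coupled RGS8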
# ABCG2 inh = blocks JC-1 efflux by human ABCG2 transporter | Q9UNQ0 | IgMXP3 cells, flow cytometry | inhibition, % at 6.6 µM | hit rate 0.1% among 190,000 | AID 1325;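 active means inhibition above 80%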;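 further: 0% = DMSO and 100% = nicardipine control wells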
# Target sequence (Q9UNQ0 whole entry, looked up): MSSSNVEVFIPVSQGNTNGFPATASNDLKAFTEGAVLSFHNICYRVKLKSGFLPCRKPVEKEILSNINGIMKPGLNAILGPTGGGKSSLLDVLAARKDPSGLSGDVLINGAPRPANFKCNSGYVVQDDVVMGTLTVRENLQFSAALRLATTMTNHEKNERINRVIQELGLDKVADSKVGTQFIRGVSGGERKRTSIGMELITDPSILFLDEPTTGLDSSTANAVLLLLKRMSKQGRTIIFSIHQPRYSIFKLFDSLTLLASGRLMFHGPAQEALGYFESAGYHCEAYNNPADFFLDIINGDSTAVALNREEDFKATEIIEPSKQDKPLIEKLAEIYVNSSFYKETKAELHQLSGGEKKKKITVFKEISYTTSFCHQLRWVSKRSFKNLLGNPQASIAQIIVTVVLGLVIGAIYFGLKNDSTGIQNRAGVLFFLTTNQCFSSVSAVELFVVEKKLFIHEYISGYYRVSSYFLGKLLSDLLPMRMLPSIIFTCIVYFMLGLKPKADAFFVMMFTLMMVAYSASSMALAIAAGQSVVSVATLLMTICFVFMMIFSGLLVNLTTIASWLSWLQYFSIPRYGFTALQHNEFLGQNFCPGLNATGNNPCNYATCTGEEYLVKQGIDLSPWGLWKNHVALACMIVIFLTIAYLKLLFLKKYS
#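 System: two drug-resistant human cell lines, ABCG2 and ABCB1; controls: nicardipine high and DMSO low controls; times: 10 min exposure at 25 °C with rotation, no wash; detection: flow cytometry of retained JC-1 fluorescence; read-out basis: percent efflux inhibition, scaled nicardipine 100% to DMSO 0%; doses: one concentration, 6.6 µM final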
# RGS4-Gao reg = modulates binding of RGS4 to human Galphao; AID 1415; Multiplexed bead flow cytometry; actives lie on both sides; hit rate 0.33% among 220,000; P09471; binding response (% of control), % at 10 µM; in the data active means binding response below about 49% or above about 150%; inactive means in between;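 further: fluorescent Galphao activated with aluminum fluoride binding bead-coupled RGS4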
# ABCB1 block = inhibitors of human ABCB1 transporter, ABCG2 counter-screen; inhibition, % at 6.6 µM; CCRF-Adr cells, JC-1 efflux, flow cytometry; AID 1326; hit rate 0.067% among 190,000; P08183; in the data active means inhibition above about 40%;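 further: 0% = vehicle and 100% = reference inhibitor; higher value means more JC-1 retained so stronger ABCB1 efflux block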
# ABCB1 single pt = confirmation of human ABCB1 transporter inhibitors, ABCG2 counter-screen. AID 1451. inhibition, % at 6.6 µM. hit rate 7% among 270. shares compounds with ABCG2 inh. CCRF-Adr cells, JC-1 efflux, flow cytometry;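 active means inhibition of pump activity above 50%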;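 further: 0% = DMSO and 100% = nicardipine full pump inhibition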
# ABCG2 confirm = confirmation of human ABCG2 transporter inhibitors, ABCB1 counter-screen | shares compounds with ABCG2 inh | IgMXP3 cells, JC-1 efflux, flow cytometry | inhibition, % at 6.6 µM | hit rate 6% among 270;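 active means inhibition above 50%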;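 further: 0% = DMSO wells and 100% = nicardipine pump inhibitor wells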
# IgMXP3 autofluor = IgMXP3 autofluorescence flag for ABCG2 confirmation | IgMXP3 cells, compound autofluorescence 488/530 nm, flow; hits give high values | shares compounds with ABCG2 inh | hit rate 30% among 270 | fluorescence at 6.6 µM;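 active means fluorescence in ABCG2-expressing cells above the plate's control-well mean plus 3 SD, cut at about 15 in these data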;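 further: median cell fluorescence with compound minus that of DMSO-treated control cells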
# CCRF autofluor = CCRF-Adr autofluorescence flag for ABCB1 confirmation. CCRF-Adr cells, compound autofluorescence 488/530 nm, flow cytometry; hits give high values. hit rate 30% among 270. fluorescence at 6.6 µM. shares compounds with ABCG2 inh;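 active means fluorescence beyond the plate control mean plus 3 SD, with a fluorescence-to-maximum score over 2, cut at about 25 in these data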
# Starred values were filed as active, the others as inactive; ? = inconclusive; . = no result given; [ ] = remark or other dose.
SMILES,RGS7-Gao reg,RGS16-Gao,RGS8-Gao reg,ABCG2 inh,RGS4-Gao reg,ABCB1 block,ABCB1 single pt,ABCG2 confirm,IgMXP3 autofluor,CCRF autofluor
COc1ccc(S(N)(=O)=O)cc1C(=O)N1CCCC1,?,100.2,101.2,7.8,102.9,1.6,.,.,.,.
CCN(CC)S(=O)(=O)c1ccc(OC)c(NC(=O)c2cccc(C)c2[N+](=O)[O-])c1,?,100.0,99.1,88.4*,97.4,3.0,0.9,48.5,4.71,2.86
COCCN1Cc2cccc(C(=O)Nc3cc(C)cc(C)c3)c2C1=O,98.9,75.0,92.8,82.4*,99.0,26.3,.,.,.,.
COc1cc(/C=N\Nc2cc(=O)n(C)c(=O)n2C)ccc1O,103.8,121.5,108.4,0.6,104.9,0.0,.,.,.,.
CCCCN1/C(=C/c2ccc3ccccc3[n+]2CC)Sc2ccccc21,106.4,104.4,101.7,121.3*,102.1,20.2,72.7*,8.2,256*,337*
O=C(Cn1cncn1)N/N=C/c1cccc2ccccc12,98.8,45.2,79.2,5.9,92.3,0.8,.,.,.,.
O=C(NCCCc1ccccc1)Nc1cccc(Cl)c1,102.6,117.2,103.2,93.5*,99.9,-0.2,1.9,21.1,-0.04,-1.69
CC1(C)CC(OC(=O)c2ccccc2)CC(C)(C)N1,102.1,101.7,101.3,-4.2,100.2,-0.9,.,.,.,.
CCN(CC)C(=O)CSc1nnc2nnc3cc(Cl)ccc3n12,?,106.7,101.7,.,101.5,.,.,.,.,.
COc1ccc(/C=C/C(=O)OCC(=O)c2c(N)n(C)c(=O)n(C)c2=O)c(OC)c1,98.2,97.2,99.4,3.0,97.5,0.1,.,.,.,.
CC(C)(C)NC1=CC(=O)OC12CCCCC2,93.4,93.5,97.5,1.1,92.6,0.2,.,.,.,.
Cc1cc(NC(=O)CSc2nc3cc(C(=O)NCCCOC(C)C)ccc3c(=O)n2Cc2ccco2)no1,91.4,64.2,85.7,3.9,92.7,0.6,.,.,.,.
COc1cccc(C2C(C(=O)Nc3nc4ccccc4s3)=C(C)NC3=C2C(=O)CC(C)(C)C3)c1OC (stereo not given),101.5,99.3,99.6,5.8,99.3,44.6*,59.0*,12.0,28.6*,4.26
Cc1nn(Cc2ccccc2)c(Cl)c1/C=N/NC(=O)c1cccnc1,99.6,105.0,102.8,15.0,102.2,2.7,.,.,.,.
CCCN1C(=O)/C(=C/c2ccc(N3CCCC3)c(C)c2)NC1=S,107.6,118.4,99.5,86.0*,109.0,52.3*,-29.2,-21.1,107*,137*
Cc1ccc(NS(=O)(=O)c2cc(NC(=O)c3ccc4c(c3)NC(=O)CS4)ccc2Cl)c(C)c1,98.8,85.4,90.2,-2.6,99.7,0.2,.,.,.,.
CC12COC3(C(=O)Nc4ccc([N+](=O)[O-])cc4)CC1CCC32C (stereo not given),104.9,119.3,106.6,112.3*,104.4,3.1,3.0,39.8,-2.29,-4.54
CCCCNc1c2c3c(cccc3n(C)c1=O)C(=O)c1ccccc1-2,104.1,104.2,101.3,141.6*,102.5,65.7*,3.7,15.8,70.7*,132*
COc1cccc(-c2nc(N3CC(C)CC(C)C3)c3ccccc3n2)c1O (stereo not given),101.7,103.4,100.4,61.3,102.5,12.2,72.3*,45.6,-1.94,-4.89
O=c1c2cc(N3CCOCC3)ccc2[nH]c(=S)n1CCCN1CCN(c2ccccc2F)CC1,109.4,167.8,112.0,32.7,107.0,53.1*,.,.,.,.
O=C(NN1C(=O)c2ccccc2NC1c1ccccn1)c1ccc(Br)cc1 (stereo not given),106.9,104.4,104.5,1.5,108.7,0.2,.,.,.,.
O=C(NCCN1CCCOC1=O)C(=O)NCCN1CCCOC1=O,?,98.6,99.2,.,98.6,.,.,.,.,.
Cc1ccc(CN2CCN(Cc3ccc(-n4cccn4)cc3C)CC2CCO)cc1 (stereo not given),96.0,105.0,97.5,4.9,102.7,2.4,.,.,.,.
O=C(Nc1cccc(Cl)c1)Nc1ccc2c(c1)OCO2,105.6,112.9,108.6,74.0,104.0,0.9,10.5,18.0,8.66,11.5
O=C(Nc1cccnc1)c1c(O)c2cccc3c2n(c1=O)CC3,133.8,125.1,119.6,1.3,170.9*[activator],0.4,.,.,.,.
SMILES,RGS7-Gao reg,RGS16-Gao,RGS8-Gao reg,ABCG2 inh,RGS4-Gao reg,ABCB1 block,ABCB1 single pt,ABCG2 confirm,IgMXP3 autofluor,CCRF autofluor
COCCn1c(SCC(=O)N2CCc3ccccc3C2)nc2cc(Cl)ccc2c1=O,101.4,100.0,101.8,26.3,101.3,32.9,26.9,29.3,-1.54,-3.59
CCNC(=O)c1ccccc1NC(=O)c1cccc(S(=O)(=O)N2CCC(C)CC2)c1,98.8,105.2,103.1,4.1,101.6,0.9,.,.,.,.
Clc1ccccc1Cn1nnc2c(N3CCCC3)ncnc21,108.5,94.0,97.8,0.0,107.1,0.1,.,.,.,.
CCCNC(=O)Cn1c(=O)/c(=C\c2ccc(-c3ccc([N+](=O)[O-])cc3)o2)s/c1=C\C(=O)C(C)(C)C,115.2,49.4,81.8,158.7*,109.6,129.4*,-90.0,-116.2,524*,441*
CCOC(=O)Cc1c[nH]c(=S)[nH]c1=O,?,94.1,97.7,.,94.9,.,.,.,.,.
Cc1ccc(-c2cc(C(=O)N3CCCc4ccccc43)c3ccccc3n2)cc1,101.4,100.8,100.5,5.9,100.8,1.5,.,.,.,.
O=C(COC(=O)c1ccncc1)NCCCc1ccccc1,151.7*[activator],147.9,139.4,2.0,153.5*[activator],0.5,.,.,.,.
Cc1ccc(C)c(OCC(=O)NCC(C)C)c1C,99.2,96.3,97.7,4.0,96.8,0.6,.,.,.,.
CCCCNC(=O)c1cnc2n(c1=O)CCS2,103.0,98.9,101.4,29.2,101.9,0.2,.,.,.,.
N#Cc1ccc(-c2ccc(OCC(=O)NCCc3ccccc3)cc2)cc1,98.5,97.6,101.7,82.1*,100.2,-0.1,-0.5,31.9,2.76,31.4*
CC1OC(O[C@H]2CC[C@]3(C)C4C=C[C@]56OC[C@@]7(CC[C@@H](C)[C@H](C)C75)[C@H](O)C[C@@]6(C)[C@]4(C)CC[C@H]3C2(C)C)C(OC2OC(CO)C(O)C(O)C2OC2OCC(O)C(O)C2O)C(O)C1O (stereo not given in full),?,107.2,107.9,.,109.1,.,.,.,.,.
Cc1nc2cc(C(=O)NCc3cccnc3)ccc2n1-c1ccc(F)cc1F,98.5,102.5,100.3,-2.5,100.2,-1.2,.,.,.,.
